From ChEMBL document CHEMBL3098050, “Stereoselective total synthesis of a novel regiomer of herbarumin I and its cytotoxic and antimicrobial activities” (Bioorg Med Chem Lett, 2014)
Converted amounts (≈) assume the structure as drawn.

Experiments:
DU-145 = assay: Cytotoxicity against human DU145 cells by MTT assay; type: functional, cell-based
How it was run: (§1)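 MTT read-out (Mosmann method); absorbance dose–response curves plotted and IC50 calculated from them; each cell line's value is the mean of two independent experiments; doxorubicin as positive control.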

COLO 205 = assay: Cytotoxicity against human COLO205 cells by MTT assay; type: functional, cell-based; how it was run: as §1
Staphylococcus aureus = assay: Antimicrobial activity against Staphylococcus aureus MTCC 96 after 18 hrs by microtitre broth dilution method; type: functional; settings: MTCC 96, 18 h
How it was run: (§2)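 Microtiter broth dilution; MIC per pathogen taken from four individual observations; ciprofloxacin as bacterial positive control.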

Bacillus subtilis = assay: Antimicrobial activity against Bacillus subtilis MTCC 121 after 18 hrs by microtitre broth dilution method; type: functional; settings: MTCC 121, 18 h; how it was run: as §2
Raoultella planticola = assay: Antimicrobial activity against Klebsiella planticola MTCC 530 after 18 hrs by microtitre broth dilution method; type: functional; settings: MTCC 530, 18 h; how it was run: as §2
A549 = assay: Cytotoxicity against human A549 cells by MTT assay; type: functional, cell-based; how it was run: as §1
MDA-MB-231 = assay: Cytotoxicity against human MDA-MB-231 cells by MTT assay; type: functional, cell-based; how it was run: as §1
HepG2 = assay: Cytotoxicity against human HepG2 cells by MTT assay; type: functional, cell-based; how it was run: as §1
Escherichia coli = assay: microbe, parasite or virus in culture; settings: MTCC 739, 18 h
Pseudomonas aeruginosa = assay: microbe, parasite or virus in culture; settings: MTCC 2453, 18 h

Row | SMILES | IC50 (DU-145) | IC50 (COLO 205) | MIC (Staphylococcus aureus) | MIC (Bacillus subtilis) | MIC (Raoultella planticola) | IC50 (A549) | IC50 (MDA-MB-231) | IC50 (HepG2) | MIC (Escherichia coli) | MIC (Pseudomonas aeruginosa)
1 | COc1cccc2c1C(=O)c1c(O)c3c(c(O)c1C2=O)C[C@@](O)(C(=O)CO)C[C@@H]3O[C@H]1C[C@H](N)[C@H](O)[C@H](C)O1 [DOXORUBICIN] | 0.6 µM | 0.5 µM |  |  |  |  |  |  |  | 
2 | CCC[C@H]1OC(=O)[C@H](O)CC/C=C/C[C@@H]1O | 8.9 µM | 5.1 µM | 7.8 µg/mL (≈ 34.2 µM) | 15.6 µg/mL (≈ 68.3 µM) | 15.6 µg/mL (≈ 68.3 µM) | 8.1 µM | 6.2 µM | 9.1 µM |  | 
3 | O=C(O)c1cn(C2CC2)c2cc(N3CCNCC3)c(F)cc2c1=O [CIPROFLOXACIN] |  |  | 0.9 µg/mL (≈ 2.72 µM) | 0.9 µg/mL (≈ 2.72 µM) | 0.9 µg/mL (≈ 2.72 µM) |  |  |  | 0.9 µg/mL (≈ 2.72 µM) | 0.9 µg/mL (≈ 2.72 µM)
